Measurements: PMC6811699 (Stem Cells Translational Medicine, 2019)

Columns and labels:
[1] = test system: induced sensory neuron cells (iSNs); experiment: Resazurin reduction cell viability assay; assay type: cell-based; conditions: Homo sapiens, 48 h, read-out: Detected cell viability IC50
How it was run: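 iSNs were specified and matured, reseeded into 96‑well plates, and dosed 24 hours later. Compounds were given as four 10‑fold dilutions, 0.01–10 μM final, with 0.1% DMSO final, in quadruplicate wells, for 48 hours. Medium was then replaced with 10 μg/ml resazurin in snMat medium for 2 hours at 37°C, 5% CO₂. Fluorescence was read at 544/590 nm. There were three biological replicates, reported as mean ± SEM, and IC50 came from the dose–response.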

[2] = test system: induced sensory neuron cells (iSNs); experiment: High-content imaging, neurite length analysis; assay type: cell-based, human; conditions: 48 hours, 0.01–10 μM, treated 24 hours after seeding
How it was run: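 iSNs from blood-derived neural precursors, specified (DAPT, SU5402, CHIR99021) then matured (BDNF, GDNF, NGF, NT-3, ascorbic acid, forskolin), reseeded to 96-well plates; dosed 24 h later, 10-fold dilutions, 0.01–10 μM, 0.1% DMSO final, quadruplicate wells, 48 h.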

[3] = read-out: Reported neurite length IC50; literature values; cited from earlier work
patients = conditions: cited from earlier work
iSNs = experiment: Calcium imaging; assay type: cell-based, human; conditions: iSNs from adult nonmobilized PB, 30 μM α,β-meATP
How it was run: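 Mature iSNs were loaded with Fluo‑4‑AM for 1 hour at room temperature, then de‑esterified for 45 minutes. They were washed and kept in Hanks' balanced salt solution with 25 mM HEPES and 5.5 mM glucose. Agonists diluted in this buffer were applied at final 30 μM α,β‑meATP or 1 μM capsaicin to day‑7 iSNs in 96‑well plates. Peak calcium flux was recorded by epifluorescence microscopy with a xenon arc lamp.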

CC(C)C[C@H](NC(=O)[C@H](Cc1ccccc1)NC(=O)c1cnccn1)B(O)O [Bortezomib]
IC50 [1]: 1000 nM | effect on neurite length / neurite degeneration [2]: neurite degeneration only at the highest tested concentrations | IC50 [3]: > 100000 nM | NP incidence (patients): 20–30% | Neurotoxic dose in patients (patients): 30 mg/m^2

N.N.[Cl][Pt][Cl] [Cisplatin]
effect on neurite length / neurite degeneration [2]: reduced neurite length in the absence of cytotoxicity | IC50 [3]: > 100000 nM | NP incidence (patients): 70–100%

COc1cc([C@@H]2c3cc4c(cc3[C@@H](O[C@@H]3O[C@@H]5CO[C@@H](C)O[C@H]5[C@H](O)[C@H]3O)[C@H]3COC(=O)[C@H]23)OCO4)cc(OC)c1O [Etoposide]
effect on neurite length / neurite degeneration [2]: reduced neurite length in the absence of cytotoxicity | IC50 [3]: 360 nM

CC(=O)O[C@H]1C(=O)[C@@]2(C)[C@H]([C@H](OC(=O)c3ccccc3)[C@]3(O)C[C@H](OC(=O)[C@H](O)[C@@H](NC(=O)c4ccccc4)c4ccccc4)C(C)=C1C3(C)C)[C@]1(OC(C)=O)CO[C@@H]1C[C@@H]2O [Taxol, Paclitaxel]
IC50 [1]: 7400 nM | effect on neurite length / neurite degeneration [2]: reduced neurite length in the absence of cytotoxicity | IC50 [3]: 5.6 to 10 nM

CC[C@]1(O)C[C@H]2CN(CCc3c([nH]c4ccccc34)[C@@](C(=O)OC)(c3cc4c(cc3OC)N(C=O)[C@H]3[C@@](O)(C(=O)OC)[C@H](OC(C)=O)[C@]5(CC)C=CCN6CC[C@]43[C@@H]65)C2)C1 [Vincristine]
IC50 [1]: 600 nM | effect on neurite length / neurite degeneration [2]: reduced neurite length in the absence of cytotoxicity | NP incidence (patients): Up to 20% | Neurotoxic dose in patients (patients): 5–15 mg/m^2

Nc1ncnc2c1ncn2[C@@H]1O[C@H](COP(=O)(O)CP(=O)(O)OP(=O)(O)O)[C@@H](O)[C@H]1O [α,β‐meATP, α,β‐methylene‐ATP]
cytosolic calcium response (iSNs): robust elevation of cytosolic calcium
